PLCg1 inh – PLC-gamma1 (human) inhibition, primary screen. AID 720700. inhibition, % at 12.2 µM. 370,000 compounds, 0.84% hits. P19174. purified PLC-gamma1, fluorogenic substrate, fluorescence; in the data active = inhibition above about 9.5%
PLC-beta3 inh – inhibitors of human phospholipase C beta3 | Q01970 | Purified PLC-beta3, fluorogenic substrate, fluorescence | inhibition, % at 12.2 µM | 370,000 compounds, 0.18% hits;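 note: 0% = median of compound wells on plate and 100% = full blocker control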
UCH37 inh – inhibitors of human deubiquitinating enzyme UCH37. Q9Y5K5. purified proteasome/UCH37, Ub-AMC cleavage fluorescence. inhibition, % (no concentration beside the values). 330,000 compounds, 0.33% hits;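 active = mean inhibition over replicate wells above about 20%, limit read from the data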;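 note: 0% = compound-free wells with enzyme and 100% = wells lacking proteasome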
Target sequence (Q9Y5K5 whole entry, looked up): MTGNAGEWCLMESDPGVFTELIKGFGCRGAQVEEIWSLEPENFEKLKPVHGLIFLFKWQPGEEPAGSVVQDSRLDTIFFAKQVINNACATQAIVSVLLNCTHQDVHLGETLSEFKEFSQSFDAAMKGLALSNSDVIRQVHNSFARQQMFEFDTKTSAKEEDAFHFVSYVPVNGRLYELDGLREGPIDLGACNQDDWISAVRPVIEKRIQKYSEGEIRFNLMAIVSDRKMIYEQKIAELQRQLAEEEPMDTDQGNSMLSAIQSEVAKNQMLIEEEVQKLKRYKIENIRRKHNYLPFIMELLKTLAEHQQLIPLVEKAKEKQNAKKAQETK
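system = Proteasome-associated human UCH37 deubiquitinase | amount = 0.15 nM proteasome as dispensed | medium = pH 7.4 Tris-HCl (50 mM) with ovalbumin, ATP-MgCl2, DTT | incubation = 30 min preincubation with enzyme, 25 min cleavage at room temperature | detection = AMC fluorescence 355/460 nm | read-out basis = percent inhibition | controls = no-proteasome and no-compound wells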
Rpn11 block – blocks the human proteasome subunit Rpn11. 360,000 compounds, 0.59% hits. inhibition, % at 20 µM. O00487. human 26S proteasome, Ub4-pepOG fluorescence polarization; 20S core pre-blocked with epoxomicin. AID 588493;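 active = inhibition at 20 µM, scaled to each plate's controls, above about 33%, limit read from the data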
PLCg1 ctr – counter-screen for PLC-beta3 inhibitors: inhibitors of human PLC-gamma1 | inhibition, % at 12.3 µM | purified PLC-gamma1, fluorogenic substrate, fluorescence | 3,300 compounds, 3.1% hits | shares compounds with PLCg1 inh | AID 743258; in the data active = inhibition above about 9.5%
PLCb3 confirm – human PLC-beta3 inhibition, confirmation; purified PLC-beta3, fluorogenic substrate fluorescence; inhibition, % at 12.3 µM; 3,300 compounds, 1% hits; shares compounds with PLCg1 inh
An asterisk follows results filed as active; . = no result shown. The list is not random: actives were taken first. Their share in the collection is about 1.7%. Cut-off read from the data, not from the text of the source, unless noted: active = inhibition above about 11%; inactive = the rest.

SMILES	PLCg1 inh	PLC-beta3 inh	UCH37 inh	Rpn11 block	PLCg1 ctr	PLCb3 confirm
CCCN(CC1CC1)S(=O)(=O)c1ccc(S(N)(=O)=O)cc1	12*	-3	-1	8	-4	-6
CC(=NOC(=O)CC(C)C)c1cc(-c2ccc(Cl)cc2)no1	.	.	0	.	.	.
O=C(c1ccco1)N1CCN=C1SCc1ccccc1Cl	-2	17*	8	-2	-1	1
Cc1cc(C)n(-c2nc3c(c(=O)[nH]c(=O)n3C)n2CC(C)C)n1	0	0	1	-4	.	.
CS(=O)(=O)Oc1ccc2c(c1)O/C(=C\c1cccnc1)C2=O	-51	-71	-1	-3	.	.
COc1cc(C=NNC(N)=O)ccc1OCC(=O)N1C(C)CCCC1C (stereo not drawn)	.	.	2	.	.	.
CN(C(=O)c1ccccc1)C1c2c(ccc3ccccc23)OCC1CO (stereo not drawn)	10*	4	2	-6	8	11*
Brc1ccc(-c2csc(NN=Cc3ccco3)n2)cc1	.	.	1	.	.	.
CCOC(=O)C=c1sc(=Cc2ccc(C(F)(F)F)cc2)c(=O)n1CC(=O)NCc1ccco1	.	.	-24	.	.	.
Cc1ccc(C)c(N(Cc2ccccc2F)S(C)(=O)=O)c1	10*	0	4	-5	-1	1
O=C(c1ccc(Br)cc1)c1cc([N+](=O)[O-])ccc1N1CCCCC1	14*	0	2	3	-5	-8
O=S(=O)([N-]c1nc2ccccc2nc1-[n+]1ccccc1)c1ccc(F)cc1	11*	-2	4	-6	-7	-7
O=S(Cc1cc(Oc2ccccc2)nc(-c2ccccc2)n1)c1ccccc1 (stereo not drawn)	13*	4	4	0	1	2
COc1ccc(C=NOCC(=O)N2CC3(C)CC2CC(C)(C)C3)cc1 (stereo not drawn)	.	.	2	.	.	.
COc1cccc(OC)c1OCCCCN1CCCC1	0	1	1	4	.	.
Cc1cccc(C)c1NC(=O)CS(=O)CC(=O)Nc1ccc(N2CCOCC2)cc1 (stereo not drawn)	4	-7	2	1	.	.
COc1ccc(OC)c(NC(=O)COC(=O)Cc2ccc(-c3ccccc3)cc2)c1	14*	1	1	-2	-8	-6
COC(=O)[C@]12C[C@H](CC(=O)NCC3CCCCC3)C(=O)N(Cc3ccccc3)C1=C[C@H](C(C)C)O[C@@H]2C1CC1	5	12*	.	.	-1	-1
COc1ccc(OC)c(C=NNC(=O)CNC(=O)c2ccc(S(=O)(=O)N3CCCC3)cc2)c1	.	.	-71	.	.	.
CC(=O)NCCNC(=O)C1Cc2c(-c3cccc(NC(C)=O)c3)ccnc2O1 (stereo not drawn)	3	4	.	-9	.	.
CC(=NNC(=O)c1cccs1)c1cccc(NC(=O)C2CC2)c1	.	.	-4	.	.	.
COc1ccc(-c2cc(C(=O)NN=Cc3cccnc3)c3ccccc3n2)cc1	.	.	-53	.	.	.
COc1ccc(C[C@H]2CN3C(=NC[C@@H]3C(C)C)N2CCNC(=O)CCC2CCCCC2)cc1	1	2	2	14	.	.
N#Cc1cc(-c2ccccc2)nnc1Oc1ccccc1	13*	-2	4	0	-7	-4
CCC(=NNc1ccc(Cl)cc1)c1cnnc(SC)n1	.	.	3	.	.	.
SMILES	PLCg1 inh	PLC-beta3 inh	UCH37 inh	Rpn11 block	PLCg1 ctr	PLCb3 confirm
O=C(NCC(c1ccccc1)c1ccccc1)[C@H](Cc1ccccc1)NC1(C(=O)NC2CCCCC2)CCCCCC1	0	1	.	.	.	.
CC(C)(C)c1cc(C=NNC(=O)Cc2nc3ccccc3[nH]2)cc(C(C)(C)C)c1O	.	.	-3	.	.	.
CC(=NNC(=O)Cc1ccc(F)cc1)c1ccc(F)cc1	.	.	1	.	.	.
COc1ccc(C=C(c2nc3ccccc3s2)c2nc3ccccc3s2)cc1O	-21	-25	4	18	.	.
O=c1c(C=NO)c(Nc2ccccc2)nc2ccccn12	.	.	5	.	.	.
COc1cc2[nH]c(=O)n(C3CCCCC3)c(=O)c2cc1OC	13*	14*	0	-3	-7	-3
C(=NNc1nc2ccccc2[nH]1)C1CCCCC1	.	.	-2	.	.	.
Cc1ccc(C)c(NC(=O)CN(C)C(=O)Cc2ccc(Cl)cc2Cl)c1	-3	-6	0	16	.	.
Cn1c(CN2CCOCC2)nnc1SCC(N)=O	3	0	.	3	.	.
CCc1nc2c(OCc3ccc(Cl)cc3Cl)cccn2c1N(C)C(=O)c1ccccc1F	4	11*	.	6	-4	-4
Cc1ccc(/C=C2/C(=O)c3ccc(C(=O)O)cc3C2=O)o1	19*	-5	17	-9	-3	-13
Cn1c(=O)oc2cc(S(=O)(=O)N3CCN(c4ccccc4)CC3)ccc21	11*	4	2	.	7	2
O=C1C=C[C@H]2CC[C@@H](O)[C@@H]1[C@@H]2Sc1ccccc1	10*	-2	.	.	3	-1
COc1cccc(C=NNC(=O)C(C)n2nc(C)c([N+](=O)[O-])c2C)c1O (stereo not drawn)	.	.	2	.	.	.
Cc1c(N2C(=O)c3cccc4cccc(c34)C2=O)c(=O)n(-c2ccccc2)n1C	9.8*	12*	5	4	14*	5
Nc1nonc1C(=O)N1CCCC1	0	3	3	11	.	.
Cc1cc(C)nc(NCC(O)CNc2ccccc2C)n1 (stereo not drawn)	-1	7	5	8	.	.
CC(C)[C@H]1CN=C2N(CCNC(=O)CCC3CCCCC3)[C@H](Cc3ccc(O)cc3)CN21	18*	6	4	1	4	6
COc1ccc(N2C(=S)N=C(Nc3ccccc3)C23CCCCC3)cc1	15*	-3	1	1	0	4
COc1ccc(CC(NC(C)=O)C(=O)NC2CCN(C(=O)Nc3ccccc3C)CC2)cc1OC (stereo not drawn)	11*	-5	.	5	-5	-2
O=C(NCc1ccccc1)Nc1nnc([C@@H]2C[C@H](O)[C@@H](CO)O2)s1	15*	6	.	-3	-6	1
CC(C)CN(CC(C)C)c1ccc(C=Nn2cnnc2)cc1[N+](=O)[O-]	.	.	10	.	.	.
Br/C(C=NN1CCN(Cc2ccccc2)CC1)=C/c1ccccc1	.	.	2	.	.	.

From PubChem
